Data from publication PMC13435124 (The FASEB Journal, 2026).

Tests used:
[1] = test system: Nrf2 in N2a-APPswe cells; assay: Nrf2 cytoplasmatic and nuclear protein levels, western blot; assay type: cell-based, mouse; conditions: 250 μM, 6 h, vs untreated cells
Method in brief: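 N2a-APPswe cells exposed to test compound at 250 μM for 2, 4 and 6 h. Cytoplasmic and nuclear Nrf2 assessed by western blot.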

[2] = test system: BV-2 cells exposed to LPS; assay: iNOS and pro-IL-1β protein in LPS-stimulated microglia, western blot; assay type: cell-based, mouse; conditions: BV-2, 250 μM, LPS 50 ng/mL, 24 h
Method in brief: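 BV-2 cells given test compound at 250 μM, LPS 50 ng/mL added 30 min later, for 24 h. iNOS and pro-IL-1β protein measured by western blot. Mean ± SEM of four independent experiments, relative to untreated control.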

[3] = test system: BV-2 cells exposed to LPS; assay: Nitric oxide production; assay type: cell-based, mouse; conditions: BV-2, 250 μM, LPS 50 ng/mL, 24 h
Method in brief: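 BV-2 microglia given test compound at 250 μM, then LPS 50 ng/mL 30 min later, for 24 h. Nitrite measured in supernatants by Griess assay at 550 nm against a sodium nitrite standard curve. Mean ± SEM of four independent experiments, relative to untreated control.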

[4] = test system: N2a-wt cells; assay: Cell metabolism, Alamar Blue; assay type: cell-based, mouse; conditions: 24 h, Alamar Blue (Figure S1A)
Method in brief: (§1)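 Cells exposed 24 h to test compound at 500, 250, 100, 50 or 5 μM, DMSO final up to 0.1% v/v. Resazurin 50 μM in PBS added 3 h before the end. Absorbance read at 570 nm with 620 nm reference. Highest nontoxic concentration chosen from metabolic capacity.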

[5] = test system: BV-2 cells; assay: Cell metabolism, Alamar Blue; assay type: cell-based, mouse; conditions: 24 h, Alamar Blue (Figure S1B)
Method in brief: as §1

[6] = test system: Nrf2 activation in KeratinoSens cells; assay: KeratinoSens reporter gene assay; assay type: cell-based; conditions: 6 h; Iso 250 μM, DMF 50 μM
Method in brief: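 KeratinoSens ARE-luciferase cells (passage ≤22) plated at 1.0 × 10^4 per well in triplicate; after 24 h switched to DMEM with 1% FBS, no geneticin. Wortmannin 500 nM added 1 h before test compound at 250 μM; DMF 50 μM as positive control; DMSO ≤0.1%. After 6 h, Alamar Blue (4 h, 37°C), then luciferase read as fold over DMSO. Three independent experiments in triplicate.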

[7] = Blood-brain barrier permeability, PAMPA with 2% porcine polar brain lipid; assay type: in vitro ADME; conditions: 150 μg/mL, 16 h, cut-off 2.0 × 10^−6 cm s^−1 (Figure S4)
Method in brief: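 PAMPA blood–brain barrier model using membranes with 2% (w/v) porcine polar brain lipid. Permeability given as experimental Papp in cm/s. Mean of three independent experiments, each run in duplicate.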

[8] = target: BACE1 (Homo sapiens, UniProt P56817); assay: BACE1 activity assay; assay type: biochemical; conditions: cell-free, tested at 50, 100 and 250 μM (Table S1)
[9] = test system: WT female mice; assay: Safety: histopathology and serum biochemistry after 1 month intranasal dosing; assay type: in vivo, mouse; conditions: intranasal 100 mg/kg
Method in brief: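 11-month-old WT females given intranasal PBS or test compound at 100 mg/kg for 1 month. Histopathology of heart, hippocampus, lung, liver and kidney. Serum GOT, GGT, ALP, albumin, creatinine and urea reported as mg/dL or IU/L.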

[10] = test system: APP/PS1 female mice; assay: Behavioral tests in 6-month-old females; assay type: in vivo, mouse; conditions: intranasal 50 mg/kg, 1 month
[11] = test system: APP/PS1 female mice; assay: Aβ40 and Aβ42 levels in brain and plasma of 6-month-old females; assay type: in vivo, mouse; conditions: 1 month
Method in brief: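 WT and APP/PS1 females given PBS vehicle or test compound at 50 mg/kg (APP/PS1 only) intranasally, without anaesthesia, by micropipette for 1 month; groups of 5 per arm. Brain Aβ40 and Aβ42 quantified. Mean ± SEM of five to six animals.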

[12] = test system: WT and APP/PS1 male mice; assay: Body weight and metabolic parameters of 11-month-old males; assay type: in vivo, mouse; conditions: 1 month
[13] = test system: APP/PS1 male mice; assay: Novel object recognition test; assay type: in vivo, mouse; conditions: APP/PS1 males, 100 mg/kg, 1 month
Method in brief: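 Behavioural testing in 10-month-old APP/PS1 and WT littermate males, randomised n = 5 per group. Intranasal PBS or test compound at 100 mg/kg for 1 month. Distance travelled also recorded.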

[14] = test system: APP/PS1 male mice; assay: Fear conditioning test; assay type: in vivo, mouse; conditions: 100 mg/kg, 1 month
Method in brief: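 10-month-old males, n = 5 per group, given intranasal PBS or test compound at 100 mg/kg for 1 month. Day 1: paired auditory–shock stimuli, return to cage 1 min after last pair. Day 2: freezing scored 5 min in context A. Day 3: altered context B, freezing scored 3 min, then 3 min with auditory cue.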

[15] = 6-month-old APP/PS1 females + Iso 50 mg/kg
[16] = 6-month-old APP/PS1 females, 50 mg/kg, vs untreated

Chain of BACE1 (P56817 46-457 limits assumed): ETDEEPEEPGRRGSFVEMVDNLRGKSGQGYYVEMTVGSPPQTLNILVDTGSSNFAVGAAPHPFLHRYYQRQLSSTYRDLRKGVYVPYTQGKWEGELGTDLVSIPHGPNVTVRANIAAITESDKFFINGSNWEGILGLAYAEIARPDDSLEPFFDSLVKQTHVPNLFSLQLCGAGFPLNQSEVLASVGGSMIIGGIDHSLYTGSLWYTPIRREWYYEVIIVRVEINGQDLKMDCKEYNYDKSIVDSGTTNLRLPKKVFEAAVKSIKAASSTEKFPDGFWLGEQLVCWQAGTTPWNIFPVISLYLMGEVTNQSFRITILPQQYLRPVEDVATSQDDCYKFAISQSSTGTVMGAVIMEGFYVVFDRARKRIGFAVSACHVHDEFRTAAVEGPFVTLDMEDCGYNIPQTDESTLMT

## CC=Cc1ccc(O)c(OC)c1 [Iso, 2‐methoxy‐4‐(prop‐1‐en‐1‐yl) phenol]
[1]
  Nrf2 nuclear levels: significantly increased
[2]
  LPS-induced iNOS protein levels: reduced
  LPS-induced pro-IL-1β protein levels: reduced
[3]
  LPS-triggered nitrite production: significantly decreased
[4]
  highest nontoxic concentration tested: 250 µM
[5]
  highest nontoxic concentration tested: 250 µM
[6]
  Nrf2 activation (luciferase induction): induced Nrf2 activation
[7]
  BBB permeability (PAMPA Papp): could cross the BBB
[8]
  BACE1 activity: inhibited
[9]; 11-month-old WT females
  LDL cholesterol: reduction
[9]; WT females
  hippocampus histopathology: Increased cell activation
  kidney histopathology: cellular eosinophilia and tubular epithelial hypertrophy
  liver histopathology (hepatic steatosis seen in VEH): also maintained
  serum albumin: no alterations were detected
  serum alkaline phosphatase (ALP): no alterations were detected
  serum creatinine: no alterations were detected
  serum gamma-glutamyl transferase (GGT): no alterations were detected
  serum glutamic oxaloacetic transaminase (GOT): no alterations were detected
  serum urea: no alterations were detected
[9]; WT females, vs VEH
  heart histopathology: No histopathological changes were observed
[10]
  behavior (hot plate, open field, fear conditioning): no relevant behavioral alterations were observed
[11]; [15]
  plasma Aβ40 levels: 72.29 ± 7.271 picograms per milliliter
  plasma Aβ42 levels: 83.88 ± 9.498 picograms per milliliter
[11]; [16]
  brain Aβ40 levels: decreased
  brain Aβ42 levels: decreased
[12]; 11-month-old APP/PS1 males, 100 mg/kg
  triglycerides: reduction
[12]; 11-month-old WT and APP/PS1 males, 100 mg/kg
  adipose tissue weight: trend toward a decrease
[12]; 11-month-old males, intranasal 100 mg/kg
  decrease in body weight: < 15%
[13]
  percentage of investigations in the novel object (decreased in APP/PS1 VEH): reverted
  recognition index (lowered in APP/PS1 VEH): reversed
[14]; APP/PS1 males
  % of freezing, contextual memory (day 2): clear but not significant increase
[14]; males
  associative memory (day 3): no differences were detected
